Source: ChEMBL document CHEMBL1150793, “In vitro susceptibilities of 217 clinical isolates of zygomycetes to conventional and new antifungal agents” (2007)
In brackets after ≈: the same amount, converted by molar mass. Activity calls are given as the source filed them. No cut-off for these calls is given here.

Legend:
[1] = test system: Rhizopus; assay: Antimicrobial activity against Rhizopus sp. after 24 hrs; type: functional
Procedure, shortened: (§1)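 Broth microdilution of clinical isolates following CLSI M38-A for filamentous fungi. The polyene and echinocandin agents were tested in antibiotic medium 3, and the other agents in RPMI 1640. Plates were incubated 24 h at 35°C and end points read visually. The echinocandin end point was the minimal effective concentration (MEC); the others were MICs.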

[2] = test system: Rhizopus arrhizus; assay: Antimicrobial activity against Rhizopus arrhizus after 24 hrs; type: functional
Procedure, shortened: (§2)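 Clinical zygomycete isolates tested by broth microdilution in microtiter format, in essential agreement with CLSI M38-A for filamentous fungi. The polyene and echinocandin were tested in antibiotic medium 3, and the other agents in RPMI 1640. Plates were incubated for 24 h at 35°C, and end points were read visually. The echinocandin end point was taken as the minimal effective concentration.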

[3] = test system: Rhizopus microsporus var. rhizopodiformis; assay: Antimicrobial activity against Rhizopus microsporus var. rhizopodiformis after 24 hrs; type: functional; procedure, shortened: as §1
[4] = test system: Mucor; assay: Antimicrobial activity against Mucor sp. after 24 hrs; type: functional; procedure, shortened: as §1
[5] = test system: Absidia; assay: Antimicrobial activity against Absidia sp. after 24 hrs; type: functional, organism-based; procedure, shortened: as §2
[6] = test system: Mucor circinelloides; assay: Antimicrobial activity against Mucor circinelloides after 24 hrs; type: functional; procedure, shortened: as §2
[7] = test system: Rhizomucor; assay: Antimicrobial activity against Rhizomucor sp. after 24 hrs; type: functional; procedure, shortened: as §2
[8] = test system: Lichtheimia corymbifera; assay: Antimicrobial activity against Absidia corymbifera after 24 hrs; type: functional; procedure, shortened: as §2
[9] = test system: Cunninghamella; assay: Antimicrobial activity against Cunninghamella sp. after 24 hrs; type: functional; procedure, shortened: as §2
[10] = test system: Apophysomyces elegans; assay: Antimicrobial activity against Apophysomyces elegans after 24 hrs; type: functional; procedure, shortened: as §2
[11] = test system: Rhizopus; assay: Antimicrobial activity against Rhizopus sp. assessed as percent of susceptible isolates after 24 hrs; type: functional
[12] = test system: Rhizopus arrhizus; assay: Antimicrobial activity against Rhizopus arrhizus assessed as percent of susceptible isolates after 24 hrs; type: functional
[13] = test system: Rhizopus microsporus var. rhizopodiformis; assay: Antimicrobial activity against Rhizopus microsporus var. rhizopodiformis assessed as percent of susceptible isolates after 24 hrs; type: functional
[14] = test system: Rhizopus microsporus var. microsporus; assay: Antimicrobial activity against Rhizopus microsporus var. microsporus assessed as percent of susceptible isolates after 24 hrs; type: functional
[15] = test system: Mucor; assay: Antimicrobial activity against Mucor sp. after assessed as percent of susceptible isolates after 24 hrs; type: functional
[16] = test system: Mucor circinelloides; assay: Antimicrobial activity against Mucor circinelloides assessed as percent of susceptible isolates after 24 hrs; type: functional
[17] = test system: Rhizomucor; assay: Antimicrobial activity against Rhizomucor sp. assessed as percent of susceptible isolates after 24 hrs; type: functional
[18] = test system: Absidia; assay: Antimicrobial activity against Absidia sp. assessed as percent of susceptible isolates after 24 hrs; type: functional
[19] = test system: Lichtheimia corymbifera; assay: Antimicrobial activity against Absidia corymbifera assessed as percent of susceptible isolates after 24 hrs; type: functional
[20] = test system: Cunninghamella; assay: Antimicrobial activity against Cunninghamella sp. assessed as percent of susceptible isolates after 24 hrs; type: functional
[21] = test system: Apophysomyces elegans; assay: Antimicrobial activity against Apophysomyces elegans assessed as percent of susceptible isolates after 24 hrs; type: functional

C[C@@H]1[C@H](O)[C@@H](C)/C=C/C=C/C=C/C=C/C=C/C=C/C=C/[C@H](O[C@@H]2O[C@H](C)[C@@H](O)[C@H](N)[C@@H]2O)C[C@@H]2O[C@](O)(C[C@@H](O)C[C@@H](O)[C@H](O)CC[C@@H](O)C[C@@H](O)CC(=O)O[C@H]1C)C[C@H](O)[C@H]2C(=O)O [AMPHOTERICIN B]
MIC50 [1]: 0.25 µg/mL (≈ 0.271 µM)
MIC90 [1]: 0.5 µg/mL (≈ 0.541 µM)
MIC50 [2]: 0.25 µg/mL (≈ 0.271 µM)
MIC90 [2]: 0.25 µg/mL (≈ 0.271 µM)
MIC50 [3]: 0.25 µg/mL (≈ 0.271 µM)
MIC90 [3]: 0.25 µg/mL (≈ 0.271 µM)
MIC50 [4]: 0.25 µg/mL (≈ 0.271 µM)
MIC90 [4]: 0.5 µg/mL (≈ 0.541 µM)
Activity [5]: inactive
MIC50 [6]: 0.25 µg/mL (≈ 0.271 µM)
MIC50 [7]: 0.125 µg/mL (≈ 0.135 µM)
MIC50 [8]: 0.25 µg/mL (≈ 0.271 µM)
MIC50 [9]: 1 µg/mL (≈ 1.08 µM)
MIC50 [10]: 0.125 µg/mL (≈ 0.135 µM)
Activity [11]: 100%
Activity [12]: 100%
Activity [13]: 100%
Activity [14]: 100%
Activity [15]: 94%
Activity [16]: 100%
Activity [17]: 100%
Activity [18]: 100%
Activity [19]: 100%
Activity [20]: 63%
Activity [21]: 100%

CC[C@H](C)C[C@H](C)CCCCCCCCC(=O)N[C@H]1C[C@@H](O)[C@@H](NCCN)NC(=O)[C@@H]2[C@@H](O)CCN2C(=O)[C@H]([C@H](O)CCN)NC(=O)[C@H]([C@H](O)[C@@H](O)c2ccc(O)cc2)NC(=O)[C@@H]2C[C@@H](O)CN2C(=O)[C@H]([C@@H](C)O)NC1=O [CASPOFUNGIN]
MIC50 [1]: > 16 µg/mL
MIC90 [1]: > 16 µg/mL
MIC50 [2]: > 16 µg/mL
MIC50 [3]: > 16 µg/mL
MIC50 [4]: > 16 µg/mL
MIC90 [4]: > 16 µg/mL
Activity [5]: inactive
Activity [6]: inactive
Activity [7]: inactive
Activity [8]: inactive
Activity [9]: inactive
Activity [10]: inactive
Activity [11]: 0%
Activity [12]: 0%
Activity [13]: 0%
Activity [15]: 0%
Activity [16]: 0%
Activity [17]: 0%
Activity [18]: 0%
Activity [19]: 0%
Activity [20]: 0%
Activity [21]: 0%

OC(Cn1cncn1)(Cn1cncn1)c1ccc(F)cc1F [FLUCONAZOLE]
MIC50 [1]: > 64 µg/mL
MIC90 [1]: > 64 µg/mL
Activity [2]: inactive
Antimicrobial activity [3]: inactive
MIC50 [4]: > 64 µg/mL
Activity [5]: inactive
Activity [6]: inactive
Activity [7]: inactive
Activity [8]: inactive
Activity [9]: inactive
Activity [10]: inactive
Activity [11]: 0%
Activity [12]: 0%
Activity [13]: 0%
Activity [15]: 0%
Activity [16]: 0%
Activity [17]: 0%
Activity [20]: 0%
Activity [21]: 0%

Nc1nc(=O)[nH]cc1F [FLUCYTOSINE]
Activity [1]: inactive
Activity [2]: inactive
Activity [3]: inactive
MIC50 [4]: > 64 µg/mL
Activity [6]: inactive
Activity [9]: inactive
Activity [11]: 0%
Activity [12]: 0%
Activity [13]: 0%
Activity [15]: 0%
Activity [16]: 0%
Activity [20]: 0%

CCC(C)n1ncn(-c2ccc(N3CCN(c4ccc(OC[C@H]5CO[C@](Cn6cncn6)(c6ccc(Cl)cc6Cl)O5)cc4)CC3)cc2)c1=O (some centres not stated) [ITRACONAZOLE]
MIC50 [1]: 0.5 µg/mL (≈ 0.709 µM)
MIC90 [1]: 4 µg/mL (≈ 5.67 µM)
MIC50 [2]: 0.5 µg/mL (≈ 0.709 µM)
MIC50 [3]: 0.5 µg/mL (≈ 0.709 µM)
MIC50 [4]: 0.5 µg/mL (≈ 0.709 µM)
MIC90 [4]: > 8 µg/mL
Activity [5]: inactive
Activity [6]: inactive
Activity [7]: inactive
Activity [8]: inactive
MIC50 [9]: 1 µg/mL (≈ 1.42 µM)
MIC50 [10]: 0.125 µg/mL (≈ 0.177 µM)
Activity [11]: 62%
Activity [12]: 50%
Activity [13]: 60%
Activity [14]: 0%
Activity [15]: 57%
Activity [16]: 0%
Activity [17]: 67%
Activity [18]: 50%
Activity [19]: 100%
Activity [20]: 29%
Activity [21]: 80%

CC(=O)N1CCN(c2ccc(OCC3COC(Cn4ccnc4)(c4ccc(Cl)cc4Cl)O3)cc2)CC1 (configuration not stated) [KETOCONAZOLE]
MIC50 [1]: 1 µg/mL (≈ 1.88 µM)
Activity [2]: inactive
Activity [3]: inactive
Activity [4]: inactive
Activity [5]: inactive
Activity [6]: inactive
Activity [7]: inactive
Activity [8]: inactive
Activity [9]: inactive
Activity [10]: inactive
Activity [11]: 83%
Activity [12]: 0%
Activity [13]: 0%
Activity [15]: 33%
Activity [16]: 0%
Activity [20]: 0%

CC[C@@H]([C@H](C)O)n1ncn(-c2ccc(N3CCN(c4ccc(OC[C@@H]5CO[C@@](Cn6cncn6)(c6ccc(F)cc6F)C5)cc4)CC3)cc2)c1=O [POSACONAZOLE]
MIC50 [1]: 0.25 µg/mL (≈ 0.357 µM)
MIC90 [1]: 1 µg/mL (≈ 1.43 µM)
MIC50 [2]: 0.25 µg/mL (≈ 0.357 µM)
MIC90 [2]: 1 µg/mL (≈ 1.43 µM)
MIC50 [3]: 0.25 µg/mL (≈ 0.357 µM)
MIC50 [4]: 0.5 µg/mL (≈ 0.713 µM)
MIC90 [4]: 2 µg/mL (≈ 2.85 µM)
Activity [5]: inactive
Activity [6]: inactive
Activity [7]: inactive
Activity [8]: inactive
MIC50 [9]: 0.5 µg/mL (≈ 0.713 µM)
MIC50 [10]: 0.03 µg/mL (≈ 0.0428 µM)
Activity [11]: 80%
Activity [12]: 64%
Activity [13]: 78%
Activity [15]: 70%
Activity [16]: 0%
Activity [17]: 67%
Activity [18]: 100%
Activity [19]: 100%
Activity [20]: 75%
Activity [21]: 83%

C[C@@H](c1ncncc1F)[C@](O)(Cn1cncn1)c1ccc(F)cc1F [VORICONAZOLE]
MIC50 [1]: 8 µg/mL (≈ 22.9 µM)
MIC90 [1]: > 8 µg/mL
MIC50 [2]: > 8 µg/mL
Antimicrobial activity [3]: inactive
MIC50 [4]: > 8 µg/mL
MIC90 [4]: > 8 µg/mL
Activity [5]: inactive
Activity [6]: inactive
Activity [7]: inactive
Activity [8]: inactive
MIC50 [9]: > 8 µg/mL
MIC90 [9]: > 8 µg/mL
Activity [11]: 5%
Activity [12]: 0%
Activity [13]: 0%
Activity [15]: 0%
Activity [16]: 0%
Activity [17]: 0%
Activity [18]: 0%
Activity [19]: 0%
Activity [20]: 10%
Activity [21]: 100%
